Experimental data reported in ChEMBL document CHEMBL3808334, “Synthesis and in vitro evaluation of novel triazine analogues as anticancer agents and their interaction studies with bovine serum albumin” (Eur J Med Chem, 2016).

Tests used:
[1] = biological target: Albumin (Bos taurus, UniProt P02769); experiment: Binding affinity to bovine serum albumin assessed as binding constant in emission spectra by Benesie-Hildebrand plot analysis; format: ADME; details: cattle, isolated protein
Outline: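 BSA, 10 µM, in 0.1 M phosphate buffer pH 7.4, titrated with compound (0–20 µM per the figure; diluted from 10⁻³ mol L⁻¹ DMSO stocks). Run at 300 K in a 1 cm quartz cell. UV spectra taken 200–800 nm after 5 min equilibration; fluorescence excited at 280 nm, emission 351 nm, slit 10 nm. K is the intercept/slope ratio of a linear fit of 1/(A₀−A) or 1/(F₀−F) vs 1/[compound].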

[2] = test system: A549; experiment: Growth inhibition of human A549/ATCC cells assessed as cell growth at 10^-7 M incubated for 48 hrs by sulforhodamine B assay; format: functional; details: A549, 48 h, read-out: Activity
Outline: (§1)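 Five-dose assay: five concentrations from 10-fold or ½-log serial dilutions. Cells are plated at 5,000–40,000 per well according to doubling time, grown 24 h, then exposed 48 h at 37 °C, 5% CO₂. Fixed with cold 50% TCA (final addition) for 60 min at 4 °C and stained with 0.4% SRB in 1% acetic acid. Bound dye is solubilized in 10 mM Tris base and read at 515 nm. GI₅₀ is where [(Ti−Tz)/(C−Tz)]×100 = 50, with a time-zero plate as Tz.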

[3] = Growth inhibition of human TK10 cells assessed as cell growth at 10^-8 M incubated for 48 hrs by sulforhodamine B assay; format: functional; details: TK-10, 48 h, read-out: Activity
[4] = test system: MDA-MB-468; experiment: Growth inhibition of human MDA-MB-468 cells assessed as cell growth at 10^-4 M incubated for 48 hrs by sulforhodamine B assay; format: functional; details: MDA-MB-468, 48 h, read-out: Activity
[5] = test system: K562; experiment: Growth inhibition of human K562 cells assessed as cell growth at 10 uM incubated for 48 hrs by sulforhodamine B assay; format: functional; details: K562, 48 h, read-out: Activity
[6] = Growth inhibition of human SKOV3 cells incubated for 48 hrs by sulforhodamine B assay; format: functional; details: SK-OV-3, 48 h
Outline: (§2)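 Cells were plated at 5,000–40,000 per well according to doubling time and preincubated 24 h at 37 °C in 5% CO2; time-zero plates were then TCA-fixed. Five concentrations (10-fold or ½-log dilutions, DMSO stock) were incubated 48 h. Cells were TCA-fixed, stained with 0.4% SRB and read at 515 nm. GI50 was taken where [(Ti−Tz)/(C−Tz)]×100 = 50.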

[7] = Growth inhibition of human HL-60(TB) cells assessed as cell growth at 10^-8 M incubated for 48 hrs by sulforhodamine B assay; format: functional; details: HL-60, 48 h, read-out: Activity
Outline: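 Cells plated at 5,000–40,000/well according to doubling time and preincubated 24 h at 37 °C, 5% CO₂, with time-zero plates TCA-fixed. Drugs were kept as DMSO concentrates at 400× the top concentration and diluted in medium with 50 µg/ml gentamicin. Five 10-fold or ½-log dilutions were run for 48 h, followed by SRB staining and A515. Percent growth = (Ti−Tz)/(C−Tz)×100, or (Ti−Tz)/Tz×100 when Ti<Tz.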

[8] = Growth inhibition of human OVCAR4 cells incubated for 48 hrs by sulforhodamine B assay; format: functional; details: OVCAR-4, 48 h; outline: as §2
[9] = Growth inhibition of human HOP92 cells assessed as cell growth at 10 uM incubated for 48 hrs by sulforhodamine B assay; format: functional; details: HOP-92, 48 h, read-out: Activity
[10] = Growth inhibition of human SNB19 cells assessed as cell growth at 10^-7 M incubated for 48 hrs by sulforhodamine B assay; format: functional; details: SNB-19, 48 h, read-out: Activity
[11] = Growth inhibition of human SNB19 cells assessed as cell growth at 10^-6 M incubated for 48 hrs by sulforhodamine B assay; format: functional; details: SNB-19, 48 h, read-out: Activity
[12] = Growth inhibition of human UACC62 cells assessed as cell growth at 10^-4 M incubated for 48 hrs by sulforhodamine B assay; format: functional; details: UACC-62, 48 h, read-out: Activity
[13] = test system: MDA-MB-435; experiment: Growth inhibition of human MDA-MB-435 cells assessed as cell growth at 10^-8 M incubated for 48 hrs by sulforhodamine B assay; format: functional; details: MDA-MB-435, 48 h, read-out: Activity
[14] = Growth inhibition of human SNB75 cells assessed as cell growth at 10^-8 M incubated for 48 hrs by sulforhodamine B assay; format: functional; details: SNB-75, 48 h, read-out: Activity
[15] = test system: HT-29; experiment: Growth inhibition of human HT-29 cells assessed as cell growth at 10 uM incubated for 48 hrs by sulforhodamine B assay; format: functional; details: HT-29, 48 h, read-out: Activity
[16] = Growth inhibition of human SW620 cells assessed as cell growth at 10^-8 M incubated for 48 hrs by sulforhodamine B assay; format: functional; details: SW-620, 48 h, read-out: Activity
[17] = test system: 786-0; experiment: Growth inhibition of human 786-0 cells assessed as cell growth at 10^-6 M incubated for 48 hrs by sulforhodamine B assay; format: functional; details: 786-0, 48 h, read-out: Activity; outline: as §1
[18] = test system: MCF7; experiment: Growth inhibition of human MCF7 cells assessed as cell growth at 10^-7 M incubated for 48 hrs by sulforhodamine B assay; format: functional; details: MCF7, 48 h, read-out: Activity
[19] = Growth inhibition of human SNB75 cells assessed as cell growth at 10 uM incubated for 48 hrs by sulforhodamine B assay; format: functional; details: SNB-75, 48 h, read-out: Activity
[20] = Growth inhibition of human RPMI8226 cells assessed as cell growth at 10^-5 M incubated for 48 hrs by sulforhodamine B assay; format: functional; details: RPMI-8226, 48 h, read-out: Activity
[21] = test system: A498; experiment: Growth inhibition of human A498 cells incubated for 48 hrs by sulforhodamine B assay; format: functional; details: A498, 48 h; outline: as §1
[22] = Growth inhibition of human SW620 cells assessed as cell growth at 10^-6 M incubated for 48 hrs by sulforhodamine B assay; format: functional; details: SW-620, 48 h, read-out: Activity
[23] = Growth inhibition of human HCC2998 cells assessed as cell growth at 10^-8 M incubated for 48 hrs by sulforhodamine B assay; format: functional; details: HCC 2998, 48 h, read-out: Activity
Outline: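 Cells seeded at 5,000–40,000/well according to doubling time and preincubated 24 h at 37 °C, 5% CO2. Time-zero plates were TCA-fixed. DMSO concentrate was diluted in medium with 50 µg/ml gentamicin to give five concentrations (10-fold or ½ log steps), then exposed 48 h. Cells were TCA-fixed, stained with 0.4% SRB and read at 515 nm. Percent growth was taken against time-zero and control; GI50, TGI and LC50 derived.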

[24] = read-out: LC50 (the source's name)
[25] = read-out: pLC50 (the source's name) (converted)

Albumin, sequence (P02769 whole entry): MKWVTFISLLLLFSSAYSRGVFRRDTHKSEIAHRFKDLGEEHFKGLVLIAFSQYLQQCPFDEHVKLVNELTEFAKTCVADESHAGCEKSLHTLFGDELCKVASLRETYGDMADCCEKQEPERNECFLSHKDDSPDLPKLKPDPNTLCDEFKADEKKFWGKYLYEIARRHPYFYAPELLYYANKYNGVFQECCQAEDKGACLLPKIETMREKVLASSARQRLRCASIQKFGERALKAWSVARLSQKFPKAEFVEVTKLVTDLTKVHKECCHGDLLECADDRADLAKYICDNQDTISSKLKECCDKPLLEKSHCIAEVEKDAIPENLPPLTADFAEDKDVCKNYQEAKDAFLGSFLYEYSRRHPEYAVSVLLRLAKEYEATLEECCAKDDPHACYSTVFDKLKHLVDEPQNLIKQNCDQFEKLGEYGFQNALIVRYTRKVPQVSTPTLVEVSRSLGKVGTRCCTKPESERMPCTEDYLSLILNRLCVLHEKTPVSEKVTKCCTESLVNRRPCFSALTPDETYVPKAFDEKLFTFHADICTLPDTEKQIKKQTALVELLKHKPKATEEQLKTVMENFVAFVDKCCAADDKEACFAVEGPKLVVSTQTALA

SMILES	K [1]	growth at 0.1 µM [2] [%]	growth at 0.01 µM [3] [%]	growth at 100 µM [4] [%]	growth at 10 µM [5] [%]	GI50 ([6]; read-out: GI50) [µM]	CC50 [6, 24] [µM]	TGI ([6]; read-out: TGI) [µM]	GI50 ([6]; read-out: pGI50 (converted)) [µM]	CC50 [6, 25] [µM]	TGI ([6]; read-out: pTGI (converted)) [µM]	growth at 0.01 µM [7] [%]	GI50 ([8]; read-out: GI50) [µM]	CC50 [8, 24] [µM]	TGI ([8]; read-out: TGI) [µM]	GI50 ([8]; read-out: pGI50 (converted)) [µM]	CC50 [8, 25] [µM]	TGI ([8]; read-out: pTGI (converted)) [µM]	growth at 10 µM [9] [%]	growth at 0.1 µM [10] [%]	other results
c1ccc(-c2nc(Nc3ccc(-c4nc5ccccc5[nH]4)cc3)nc(N3CCOCC3)n2)cc1	3.2 ×10⁴ /M	97	99	-58	-30.1	2.11	8.47	4.23	2.09	8.51	4.27	73	1.68	5.63	3.08	1.7	5.62	3.09	-66.2	95	growth at 1 µM [11]: 92%; growth at 100 µM [12]: -75%; growth at 0.01 µM [13]: 98%; growth at 0.01 µM [14]: 79%; growth at 10 µM [15]: -59.9%; growth at 0.01 µM [16]: 98%; growth at 1 µM [17]: 9%; growth at 0.1 µM [18]: 92%; growth at 10 µM [19]: -89.7%; growth at 10 µM [20]: -32%; GI50 ([21]; read-out: GI50): 1.09 µM; CC50 [21, 24]: 6.31 µM; TGI ([21]; read-out: TGI): 2.62 µM; GI50 ([21]; read-out: pGI50 (converted)): 1.1 µM; CC50 [21, 25]: 6.31 µM; TGI ([21]; read-out: pTGI (converted)): 2.63 µM; growth at 1 µM [22]: 39%; growth at 0.01 µM [23]: 100%
Fc1ccc(-c2nc(Nc3ccc(-c4nc5ccccc5[nH]4)cc3)nc(N3CCOCC3)n2)cc1	7.9 ×10⁴ /M	100	91	-19	-22	2.37	> 100	5.53	2.34	> 100	5.5	92	3.13	> 100	13	3.16	> 100	13.2	-6.57	97	growth at 1 µM [11]: 92%; growth at 100 µM [12]: -45%; growth at 0.01 µM [13]: 99%; growth at 0.01 µM [14]: 86%; growth at 10 µM [15]: -23.1%; growth at 0.01 µM [16]: 97%; growth at 1 µM [17]: 73%; growth at 0.1 µM [18]: 89%; growth at 10 µM [19]: -19.2%; growth at 10 µM [20]: -17%; GI50 ([21]; read-out: GI50): 1.52 µM; CC50 [21, 24]: 8.42 µM; TGI ([21]; read-out: TGI): 3.57 µM; GI50 ([21]; read-out: pGI50 (converted)): 1.51 µM; CC50 [21, 25]: 8.51 µM; TGI ([21]; read-out: pTGI (converted)): 3.55 µM; growth at 1 µM [22]: 100%; growth at 0.01 µM [23]: 99%
Clc1ccc(-c2nc(Nc3ccc(-c4nc5ccccc5[nH]4)cc3)nc(N3CCOCC3)n2)cc1	4.2 ×10⁷ /M	99	93	-41	-100	1.84	100	3.28	1.82	100	3.31	97	1.04	5.53	2.4	1.05	5.5	2.4	-72.1	95	growth at 1 µM [11]: 17%; growth at 100 µM [12]: -13%; growth at 0.01 µM [13]: 100%; growth at 0.01 µM [14]: 83%; growth at 10 µM [15]: -78.6%; growth at 0.01 µM [16]: 94%; growth at 1 µM [17]: -78%; growth at 0.1 µM [18]: 86%; growth at 10 µM [19]: -92.6%; growth at 10 µM [20]: -51%; GI50 ([21]; read-out: GI50): 1.69 µM; TGI ([21]; read-out: TGI): 3.29 µM; GI50 ([21]; read-out: pGI50 (converted)): 1.7 µM; TGI ([21]; read-out: pTGI (converted)): 3.31 µM; growth at 1 µM [22]: -72%; growth at 0.01 µM [23]: 94%
c1ccc2[nH]c(-c3ccc(Nc4nc(N5CCCCC5)nc(N5CCOCC5)n4)cc3)nc2c1	5.7 ×10⁴ /M	96	96	-31	-6.74	2.37	26.9	5.43	2.34	26.9	5.37	98	3.98	> 100	25.4	3.98	> 100	25.1	43.4	98	growth at 1 µM [11]: 99%; growth at 100 µM [12]: -38%; growth at 0.01 µM [13]: 96%; growth at 0.01 µM [14]: 75%; growth at 10 µM [15]: -28.1%; growth at 0.01 µM [16]: 97%; growth at 1 µM [17]: 79%; growth at 0.1 µM [18]: 91%; growth at 10 µM [19]: -0.68%; growth at 10 µM [20]: -19%; GI50 ([21]; read-out: GI50): 1.77 µM; CC50 [21, 24]: 9.89 µM; TGI ([21]; read-out: TGI): 4.18 µM; GI50 ([21]; read-out: pGI50 (converted)): 1.78 µM; CC50 [21, 25]: 10 µM; TGI ([21]; read-out: pTGI (converted)): 4.17 µM; growth at 1 µM [22]: 96%; growth at 0.01 µM [23]: 98%
